Compounds with a hit are over-represented: about 5.8% of the library has one in this group of screens.
IDH1 mut inh – IDH1 R132H (human) inhibition. inhibition, % at 10 µM. O75874. actives 0.18% (n = 70,000). IDH1 R132H reductase, diaphorase/resazurin fluorescence, 60 min; in the data active = inhibition above about 34%; inconclusive = no clear call, values can overlap the other calls; inactive = below about 11%
Target sequence (O75874 whole entry R132H): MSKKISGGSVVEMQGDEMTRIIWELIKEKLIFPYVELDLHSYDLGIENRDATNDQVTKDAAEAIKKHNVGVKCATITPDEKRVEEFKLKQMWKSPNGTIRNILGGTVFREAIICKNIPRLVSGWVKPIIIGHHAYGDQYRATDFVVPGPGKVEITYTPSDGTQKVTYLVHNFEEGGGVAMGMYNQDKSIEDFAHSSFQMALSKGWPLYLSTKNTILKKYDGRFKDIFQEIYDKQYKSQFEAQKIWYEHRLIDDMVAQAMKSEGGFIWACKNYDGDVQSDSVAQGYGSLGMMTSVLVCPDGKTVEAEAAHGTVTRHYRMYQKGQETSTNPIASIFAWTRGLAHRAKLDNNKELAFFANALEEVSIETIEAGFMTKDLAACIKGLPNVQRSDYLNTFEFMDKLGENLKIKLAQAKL
GASC1 inh – KDM4C (human) demethylase inhibition; Q9H3R0; GST-KDM4C 2-372, H3K9me3 peptide, LANCE TR-FRET; inhibition, % at 12.5 µM; actives 0.15% (n = 96,000); AID 720574;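 active = mean replicate inhibition above about 25%, with at least 55% of replicates also reaching it, limit read from the data, passing the limit was not always enough; inconclusive = only one of those two conditions met; inactive = neither condition met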
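Test system: N-terminal GST-fused human GASC-1 (KDM4C) fragment, residues 2-372; quantity: GASC-1 enzyme at 10 nM final in reaction; dosing: single dose; schedule: 30 min demethylation and 1 h detection at room temperature; signal: LANCE TR-FRET, excitation 340 nm, emissions 618 and 671 nm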
T cruzi growth-1 – inhibitors of T. cruzi proliferation | actives 5.9% (n = 77,000) | inhibition, % at 8.34 µM | T. cruzi beta-gal in NIH3T3, GalScreen luminescence, 90 h;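 active = mean inhibition above about 93%, with at least 55% of replicates each passing it, limit read from the data, passing the limit was not always enough; inconclusive = only one of those two conditions holds; inactive = neither condition holds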
Pf Dd2 inh – inhibitors of Plasmodium falciparum Dd2 growth; P. falciparum Dd2 growth, SYBR Green, 72 h; hits give low values; actives 2.3% (n = 94,000); activity change, % at 10 µM; in the data active = activity change below about -80%; inconclusive = no clear call, values can overlap the other calls
T cruzi growth-2 – blocks T. cruzi growth in NIH3T3 host cells; shares compounds with T cruzi growth-1; T. cruzi beta-gal in NIH3T3, GalScreen luminescence, 90 h; inhibition, % at 8.35 µM; actives 72% (n = 5,600);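 active = mean replicate inhibition above about 95% and at least 55% of replicates individually reaching it, limit read from the data; inconclusive = only one of the two criteria is met; inactive = neither criterion is met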
T cruzi growth-3 – blocks T. cruzi growth in NIH3T3 host cells. shares compounds with T cruzi growth-1. T. cruzi beta-gal in NIH3T3, GalScreen luminescence, 90 h. inhibition, % at 2.09 µM. actives 21% (n = 5,600);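 active = mean inhibition above about 95%, with at least 55% of replicates also reaching it, limit read from the data; inconclusive = meets just one of the two conditions; inactive = meets neither condition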
3T3 cytotox – kills mouse NIH/3T3 fibroblasts; shares compounds with T cruzi growth-1; NIH/3T3 viability, CellTiter-Glo ATP luminescence, 90 h; cytotoxicity (signal decrease), % at 8.35 µM; actives 14% (n = 5,600); AID 651742;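 active = mean signal decrease across replicates above about 35% based on untreated-well scatter, with enough replicates individually passing, limit read from the data; inconclusive = no rule stated though some were filed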
3T3 cytotox 2 – cytotoxicity in mouse NIH/3T3 fibroblasts; NIH/3T3 viability, CellTiter-Glo ATP luminescence, 90 h; actives 56% (n = 5,600); shares compounds with T cruzi growth-1; AID 651744; inhibition, % at 24.9 µM;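 active = mean loss of cell viability signal at or above a set limit, and enough replicates individually reaching it; inconclusive = meets only the mean limit or only the replicate share; inactive = meets neither condition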
Numbers stand for hits; - = inactive; ? = inconclusive; . = no result given.

SMILES | IDH1 mut inh | GASC1 inh | T cruzi growth-1 | Pf Dd2 inh | T cruzi growth-2 | T cruzi growth-3 | 3T3 cytotox | 3T3 cytotox 2
Cc1ccccc1-c1ccc([C@H]2[C@H](CO)N3CCCCN(C(=O)Nc4ccc(F)cc4)C[C@@H]23)cc1 | . | - | 109.1 | - | 96.0 | - | 41.7 | 105.9
CC(C)CC#Cc1ccc2c(c1)O[C@@H](CN(C)C(=O)c1cccc(F)c1)[C@@H](C)CN([C@H](C)CO)S2(=O)=O | - | - | 119.8 | - | 98.7 | - | - | 105.9
C[C@H](CO)N1C[C@H](C)[C@H](CN(C)C(=O)c2ccc(N3CCN(C)CC3)cc2)OCc2cn(nn2)CCCC1=O | - | - | ? | - | - | - | - | -
COc1ccc(S(=O)(=O)Nc2ccc3c(c2)C(=O)N([C@H](C)CO)C[C@H](C)[C@@H](CN(C)Cc2ccc(Cl)c(Cl)c2)OCCCC[C@H](C)O3)cc1 | - | - | - | - | . | . | . | .
C=C(C)[C@H]1C[C@@]2(C)C(=CC1=O)CC[C@@H](O)[C@@H]2C | - | . | . | . | . | . | . | .
OC[C@H]1[C@@H](c2ccc(C#Cc3cccnc3)cc2)[C@@H]2CN(Cc3ccccc3F)CCCCN12 | . | - | 111.1 | - | 95.8 | ? | 36.4 | 103.5
C=C1[C@H]2CC[C@]3(O)[C@@](CC[C@@H]4[C@](C)(C(=O)O)CCC[C@]43C)(C2)[C@H]1OC(=O)/C(C)=C\C | - | . | . | . | . | . | . | .
CCn1c(SCC(=O)c2cccc([N+](=O)[O-])c2)nnc1-c1cccnc1 | - | . | . | . | . | . | . | .
CS(=O)(=O)N(CC(=O)Nc1ccc(C(F)(F)F)cc1)c1ccc(I)cc1 | - | . | . | . | . | . | . | .
Cc1noc(C)c1NC(=O)Nc1ccc2c(c1)C(=O)N(C)[C@@H]1CC[C@H](CC(=O)N[C@H]3CCN(Cc4ccccc4)C3)O[C@@H]1CO2 | . | - | 109 | - | - | - | - | -
C[C@H]1CCCCO[C@H](CN(C)C(=O)Nc2cccc3ccccc23)[C@@H](C)CN([C@@H](C)CO)C(=O)c2cc(NC(=O)c3ccccc3)ccc2O1 | . | - | - | - | . | . | . | .
C[C@@H]1CN([C@@H](C)CO)C(=O)c2cc(C3=CCCCC3)cnc2O[C@H]1CN(C)Cc1cccc(F)c1 | - | - | 115.2 | - | 104.9 | - | - | 105.0
Cn1c(SCC(=O)n2c3c(c4ccccc42)CCCC3)nnc1-c1ccco1 | - | . | . | . | . | . | . | .
CO[C@@H](CN(C)S(=O)(=O)c1ccc(F)cc1)[C@H](C)CN([C@H](C)CO)S(=O)(=O)c1cccc(Cl)c1 | - | - | - | - | . | . | . | .
CC(C)C#Cc1ccc2c(c1)O[C@@H](CN(C)C(=O)C1CCCCC1)[C@@H](C)CN([C@@H](C)CO)S2(=O)=O | . | - | ? | - | 102 | - | - | 107
C[C@@H]1CN([C@H](C)CO)S(=O)(=O)c2ccc(C#CC3CC3)cc2O[C@@H]1CN(C)C(=O)Cc1ccncc1 | . | - | ? | - | 102 | - | - | -
C[C@H](CO)N1C[C@H](C)[C@H](CN(C)Cc2ccc(-c3ccccc3)cc2)Oc2cc(C#CC(C)(C)O)ccc2S1(=O)=O | . | - | 121.7 | - | - | 115.7 | 51.1 | 104.0
C[C@H](CO)N1C[C@H](C)[C@H](CN(C)Cc2cccc(O)c2)OCc2ccccc2-c2c(n(C)c3ccccc23)C1=O | . | . | . | - | . | . | . | .
C[C@@H]1CCCCO[C@@H](CN(C)Cc2ccc3c(c2)OCO3)[C@@H](C)CN([C@@H](C)CO)C(=O)c2cc(NC(=O)Nc3cccc4ccccc34)ccc2O1 | - | - | ? | - | 102 | 106 | - | -
C[C@@H]1CN([C@H](C)CO)C(=O)Cc2cc(NS(=O)(=O)c3ccc(F)cc3)ccc2O[C@H]1CN(C)Cc1ccc(Cl)c(Cl)c1 | - | - | - | - | . | . | . | .
O=C(CSc1nnc(Nc2ccccc2)n1-c1ccccc1)Nc1ccc2c(c1)COC2=O | - | . | . | . | . | . | . | .
N#C[C@H]1N[C@H](CO)[C@H]1c1ccc(C#CC2CCCC2)cc1 | . | - | 100.6 | - | 98.6 | - | - | 26.6
C[C@H]1CN([C@@H](C)CO)S(=O)(=O)c2ccc(C#CCN(C)C)cc2O[C@H]1CN(C)CC1CC1 | - | - | 110 | - | ? | - | - | -
C[C@@H]1CN([C@@H](C)CO)C(=O)c2cc(C3=CCCC3)cnc2O[C@@H]1CN(C)Cc1ccccc1 | - | - | ? | - | ? | - | - | -
CC(C)C#Cc1ccc2c(c1)O[C@H](CN(C)Cc1cccnc1)[C@@H](C)CN([C@@H](C)CO)S2(=O)=O | . | - | 93 | - | 108 | 102 | 42 | 106
SMILES | IDH1 mut inh | GASC1 inh | T cruzi growth-1 | Pf Dd2 inh | T cruzi growth-2 | T cruzi growth-3 | 3T3 cytotox | 3T3 cytotox 2
O=C1C2=C(c3ccccc3)c3cc(F)ccc3C2Sc2ccccc21 (configuration not stated) | - | . | . | . | . | . | . | .
O=C(COc1ccc(Cl)cc1Cl)Nc1c[nH]c(=O)[nH]c1=O | - | . | . | . | . | . | . | .
C[C@@H]1CN([C@@H](C)CO)S(=O)(=O)c2ccc(C#Cc3ccccc3)cc2O[C@@H]1CN(C)C(=O)Nc1ccc2c(c1)OCO2 | - | - | 130.7 | ? | 106.9 | ? | - | 30.0
C[C@H]1CN([C@@H](C)CO)C(=O)c2cccc(NC(=O)c3nc4ccccc4s3)c2O[C@H]1CN(C)Cc1ccc(C(F)(F)F)cc1 | - | - | ? | ? | 110 | - | - | 96
N#C[C@@H]1[C@@H](c2ccc(-c3ccc(F)cc3)cc2)[C@@H](CO)N1C(=O)Cc1ccccc1 | - | - | - | - | . | . | . | .
Cc1ccc(-c2nc3ccccc3o2)cc1NC(=O)CN1C(=O)c2ccccc2C1=O | - | . | . | . | . | . | . | .
C[C@@H]1CN([C@H](C)CO)C(=O)c2cc(NC(=O)c3ccncc3)ccc2O[C@@H](C)CCCCO[C@@H]1CN(C)S(=O)(=O)c1ccc(Cl)cc1 | . | - | ? | ? | 95.2 | - | - | -
COc1ccc(-c2ccc3c(c2)O[C@@H](CN(C)C(=O)c2ccccc2F)[C@H](C)CN([C@@H](C)CO)S3(=O)=O)cc1 | - | - | 110 | - | - | - | 47 | 79
O=S(=O)(c1ccccc1)N1CCCCN2[C@@H](CO)[C@@H](c3ccc(-c4ccccc4)cc3)[C@@H]2C1 | . | - | - | - | . | . | . | .
Cc1ccc(S(=O)(=O)NC2c3cccc4cccc(c34)C2Sc2nnc(N)s2)cc1 (configuration not stated) | - | . | . | . | . | . | . | .
Cn1cnc(S(=O)(=O)N(Cc2ccccc2)Cc2ccccc2N2CCC(C(=O)O)CC2)c1 | - | . | . | . | . | . | . | .
C[C@@H]1CN([C@H](C)CO)S(=O)(=O)c2ccc(C#CC(C)(C)O)cc2O[C@@H]1CN(C)Cc1ccc(-c2ccccc2)cc1 | . | - | 124.6 | - | - | 109.5 | 45.1 | 107.3
C[C@H](CO)N1C[C@H](C)[C@@H](CN(C)Cc2ccc3c(c2)OCO3)Oc2ccc(NC(=O)C3CCCCC3)cc2CC1=O | - | - | 100 | - | 103 | - | - | 28

Source: PubChem BioAssay
